In ChEMBL document CHEMBL1138216, “Design and synthesis of novel derivatives of the muscarinic agonist tetra(ethylene glycol)(3-methoxy-1,2,5-thiadiazol-4-yl) [3-(1-methyl-1,2,5,6-tetrahydropyrid-3-yl)-1,2,5-thiadiazol-4-yl] ether (CDD-0304): effects of structural modifications on the binding and activity at muscarinic receptor …” (J Med Chem, 2006):
pIC50: −log10 of the molar value. Activity calls are given as the source filed them. The calls are words filed in the database; no cut-off is given here.

Tests used:
[1] = target: T1, Muscarinic acetylcholine receptor M4 (Homo sapiens, UniProt P08173); assay: Activity at human M4 receptor assessed as inhibition of forskolin-stimulated cAMP accumulation; assay type: functional
T1 sequence (P08173 whole entry): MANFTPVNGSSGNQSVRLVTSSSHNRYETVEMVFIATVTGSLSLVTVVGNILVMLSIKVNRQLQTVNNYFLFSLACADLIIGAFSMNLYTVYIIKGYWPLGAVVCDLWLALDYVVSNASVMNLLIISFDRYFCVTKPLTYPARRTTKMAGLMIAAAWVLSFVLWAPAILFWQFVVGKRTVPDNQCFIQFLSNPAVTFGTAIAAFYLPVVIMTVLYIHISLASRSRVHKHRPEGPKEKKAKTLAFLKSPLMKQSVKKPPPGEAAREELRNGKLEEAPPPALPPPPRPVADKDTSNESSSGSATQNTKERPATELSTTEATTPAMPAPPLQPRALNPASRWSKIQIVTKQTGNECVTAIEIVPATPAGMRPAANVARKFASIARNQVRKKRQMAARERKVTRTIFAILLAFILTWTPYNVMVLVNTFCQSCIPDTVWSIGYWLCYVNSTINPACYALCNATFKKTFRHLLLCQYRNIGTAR

[2] = system: Rattus norvegicus; assay: Antipsychotic activity in Sprague-Dawley rat assessed as ability to reverse apomorphine effect on prepulse inhibition of the startle response at 3 mg/kg, sc; assay type: functional, organism-based; design: dose 3 mg/kg
How it was run: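 Male Sprague-Dawley rats, 250-300 g, habituated a day before. Drug in water or saline sc (1 mL/kg) 25 min, apomorphine 1.0 mg/kg 5 min pre-test; muscarinic agonists 0.1-3 mg/kg. Session of 15 each pulse-alone (120 dB, 100 ms) and pulse preceded 200 ms by 20 ms prepulse 12 dB above 70 dB background; 12 rats/group; %PPI calculated.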

For `COc1nsnc1OCCOCCOCCOCCOc1nsnc1C1=CCCN(C)C1`, the pIC50 [1] was 7.90 and the Activity [2] was “Active”.
